From ChEMBL document CHEMBL3045123, “Isolation and identification of antifungal fatty acids from the basidiomycete Gomphus floccosus” (J Agric Food Chem, 2008)
Calls of active or inactive are those of the source. The calls are words filed in the database; no cut-off is given here.

What was measured:
Colletotrichum fragariae [1] = experiment: Antifungal activity against Colletotrichum fragariae assessed as inhibition of fungal growth at 20 ug measured after 4 to 5 days by direct bioautography; assay type: functional; details: read-out: DIZ
In short: (§1)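 For TLC direct bioautography, developed plates were sprayed with a conidial suspension of the test fungus. Plates were incubated in a moisture chamber at 26 °C with a 12 h photoperiod. Zones of growth inhibition were measured as diameters 4-5 days after treatment and reported as mean zone dimensions (mm) ± SD.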

[2] = test system: Colletotrichum gloeosporioides; experiment: Antifungal activity against Colletotrichum gloeosporioides assessed as inhibition of fungal growth measured after 48 hr by 96-well microdilution assay; assay type: functional, organism-based
In short: (§2)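 Conidia were harvested from 7-10 day PDA cultures grown at 24 °C with a 12 h photoperiod, filtered through Miracloth, and set to 1.0 × 10^6 conidia/mL by A625. Six-point microdilution broth format used final concentrations of 1, 3.3, 10, 33, 100 and 333 µM, with captan as standard. Growth was read at A620 at 0-72 h (Phomopsis also 120 and 144 h). Two experiments were pooled; IC50 was taken as 50% growth reduction.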

Phomopsis viticola [3] = experiment: Antifungal activity against Phomopsis viticola assessed as inhibition of fungal growth measured after 120 hr by 96-well microdilution assay
Phomopsis viticola [4] = experiment: Antifungal activity against Phomopsis viticola assessed as inhibition of fungal growth measured after 144 hr by 96-well microdilution assay
[5] = test system: Colletotrichum gloeosporioides; experiment: Antifungal activity against Colletotrichum gloeosporioides assessed as inhibition of fungal growth at 20 ug measured after 4 to 5 days by direct bioautography; assay type: functional; details: read-out: DIZ; in short: as §1
Colletotrichum fragariae [6] = experiment: Antifungal activity against Colletotrichum fragariae assessed as inhibition of fungal growth measured after 48 hr by 96-well microdilution assay; assay type: functional, organism-based; in short: as §2
[7] = test system: Colletotrichum gloeosporioides; experiment: Antifungal activity against Colletotrichum gloeosporioides assessed as inhibition of fungal growth at 80 ug measured after 4 to 5 days by direct bioautography; assay type: functional; details: read-out: DIZ; in short: as §1
Botrytis cinerea [8] = experiment: Antifungal activity against Botryotinia fuckeliana assessed as inhibition of fungal growth measured after 48 hr by 96-well microdilution assay; assay type: functional, organism-based; in short: as §2
[9] = test system: Colletotrichum gloeosporioides; experiment: Antifungal activity against Colletotrichum gloeosporioides assessed as inhibition of fungal growth measured after 72 hr by 96-well microdilution assay; assay type: functional, organism-based; in short: as §2
Botrytis cinerea [10] = experiment: Antifungal activity against Botryotinia fuckeliana assessed as inhibition of fungal growth measured after 72 hr by 96-well microdilution assay; assay type: functional, organism-based; in short: as §2
Colletotrichum acutatum [11] = experiment: Antifungal activity against Colletotrichum acutatum assessed as inhibition of fungal growth at 80 ug measured after 4 to 5 days by direct bioautography; assay type: functional; details: read-out: DIZ; in short: as §1
Fusarium oxysporum [12] = experiment: Antifungal activity against Fusarium oxysporum assessed as inhibition of fungal growth measured after 48 hr by 96-well microdilution assay; assay type: functional, organism-based; in short: as §2
Colletotrichum fragariae [13] = experiment: Antifungal activity against Colletotrichum fragariae assessed as inhibition of fungal growth at 80 ug measured after 4 to 5 days by direct bioautography; assay type: functional; details: read-out: DIZ; in short: as §1
Colletotrichum acutatum [14] = experiment: Antifungal activity against Colletotrichum acutatum assessed as inhibition of fungal growth at 20 ug measured after 4 to 5 days by direct bioautography; assay type: functional; details: read-out: DIZ; in short: as §1
Colletotrichum acutatum [15] = experiment: Antifungal activity against Colletotrichum acutatum assessed as inhibition of fungal growth measured after 48 hr by 96-well microdilution assay; assay type: functional, organism-based; in short: as §2
Fusarium oxysporum [16] = experiment: Antifungal activity against Fusarium oxysporum assessed as inhibition of fungal growth measured after 72 hr by 96-well microdilution assay; assay type: functional, organism-based; in short: as §2
Colletotrichum acutatum [17] = experiment: Antifungal activity against Colletotrichum acutatum assessed as inhibition of fungal growth measured after 72 hr by 96-well microdilution assay; assay type: functional, organism-based; in short: as §2
Phomopsis obscurans [18] = experiment: Antifungal activity against Phomopsis obscurans assessed as inhibition of fungal growth measured after 120 hr by 96-well microdilution assay; assay type: functional, organism-based; details: Paraphomopsis obscurans; in short: as §2
Colletotrichum fragariae [19] = experiment: Antifungal activity against Colletotrichum fragariae assessed as inhibition of fungal growth measured after 72 hr by 96-well microdilution assay; assay type: functional, organism-based; in short: as §2
Colletotrichum fragariae [20] = experiment: Growth stimulation of Colletotrichum fragariae at 333 uM after 24 to 72 hr by 96-well microdilution assay; assay type: functional, organism-based; in short: as §2
Colletotrichum fragariae [21] = experiment: Growth stimulation of Colletotrichum fragariae up to 100 uM after 24 to 72 hr by 96-well microdilution assay; assay type: functional, organism-based; in short: as §2
Colletotrichum acutatum [22] = experiment: Antifungal activity against Colletotrichum acutatum assessed as inhibition of fungal growth at 90 uM measured after 72 hr by 96-well microdilution assay; assay type: functional; details: read-out: GI
In short: (§3)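 Initial three-point microdilution broth screen at final concentrations of 45, 90 and 135 µM, each in duplicate, against a conidial suspension adjusted photometrically to 1.0 × 10^6 conidia/mL. Growth was read as A620 at 0, 24, 48 and 72 h. Percent inhibition/stimulation means were pooled from two experiments replicated in time.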

[23] = test system: Colletotrichum gloeosporioides; experiment: Growth stimulation of Colletotrichum gloeosporioides up to 100 uM after 24 to 72 hr by 96-well microdilution assay; assay type: functional, organism-based; in short: as §2
Colletotrichum acutatum [24] = experiment: Antifungal activity against Colletotrichum acutatum assessed as inhibition of fungal growth at 90 uM measured after 48 hr by 96-well microdilution assay; assay type: functional; details: read-out: GI; in short: as §3
Phomopsis obscurans [25] = experiment: Antifungal activity against Phomopsis obscurans assessed as inhibition of fungal growth measured after 144 hr by 96-well microdilution assay; assay type: functional, organism-based; details: Paraphomopsis obscurans; in short: as §2
Fusarium oxysporum [26] = experiment: Growth stimulation of Fusarium oxysporum at 333 uM after 24 to 72 hr by 96-well microdilution assay; assay type: functional, organism-based; in short: as §2
[27] = test system: Colletotrichum gloeosporioides; experiment: Growth stimulation of Colletotrichum gloeosporioides at 333 uM after 24 to 72 hr by 96-well microdilution assay; assay type: functional, organism-based; in short: as §2

Structure (SMILES) | zone of inhibition at 20 µg/disc (Colletotrichum fragariae [1]) [mm] | IC50 [2] [µM] | IC50 (Phomopsis viticola [3]) [µM] | IC50 (Phomopsis viticola [4]) [µM] | zone of inhibition at 20 µg/disc [5] [mm] | IC50 (Colletotrichum fragariae [6]) [µM] | zone of inhibition at 80 µg/disc [7] [mm] | IC50 (Botrytis cinerea [8]) [µM] | IC50 [9] [µM] | IC50 (Botrytis cinerea [10]) [µM] | zone of inhibition at 80 µg/disc (Colletotrichum acutatum [11]) [mm] | IC50 (Fusarium oxysporum [12]) [µM] | zone of inhibition at 80 µg/disc (Colletotrichum fragariae [13]) [mm] | zone of inhibition at 20 µg/disc (Colletotrichum acutatum [14]) [mm] | IC50 (Colletotrichum acutatum [15]) [µM] | IC50 (Fusarium oxysporum [16]) [µM] | IC50 (Colletotrichum acutatum [17]) [µM] | IC50 (Phomopsis obscurans [18]) [µM] | IC50 (Colletotrichum fragariae [19]) [µM] | further results
CCCCCC(=O)/C=C\C=C\CCCCCCCC(=O)O | 6 | > 333 | 115 | 38 | 6 | 160 | 7 | 120 | > 333 | > 333 | 19 | > 333 | 8 | 4 | > 333 | > 333 | > 333 | 4.5 | 270 | 
CCCCC/C=C\C=C\[C@@H](O)CCCCCCCC(=O)O | 6 | > 333 | > 333 | 100 | 3 | > 333 | 7 | > 333 | > 333 | > 333 | 19 | > 333 | 10 | 5 | > 333 | > 333 | > 333 | 10 | > 333 | Activity (Colletotrichum fragariae [20]): inactive; Activity (Colletotrichum fragariae [21]): Active; inhibition of growth at 90 µM (Colletotrichum acutatum [22]): 37%; Activity [23]: Active; growth inhibition (GI) (Phomopsis viticola [4]): Dose-dependent effect; inhibition of growth at 90 µM (Colletotrichum acutatum [24]): 79%; growth inhibition (GI) (Phomopsis obscurans [25]): Dose-dependent effect; Activity (Fusarium oxysporum [26]): Active; Activity [27]: inactive
CCCCC/C=C/C=C/C(=O)CCCCCCCC(=O)O | 4 | > 333 | 110 | 65 | 6 | 91 | 7 | 90 | > 333 | > 333 | 17 | > 333 | 6 | 8 | > 333 | > 333 | > 333 | 23 | > 333 | 
O=C1C2CC=CCC2C(=O)N1SC(Cl)(Cl)Cl (centres undefined) [CAPTAN] |  | 2.1 | < 1 | < 1 |  | 1.6 |  | 1.4 | 4.7 | 2.8 |  | 2.8 |  |  | 2.5 | 16 | 5.2 | 1.1 | 3 | 
